Laboratory results: ChEMBL document CHEMBL4382220, “Enhancement of the tail hydrophobic interactions within the carbonic anhydrase IX active site via structural extension: Design and synthesis of novel N-substituted isatins-SLC-0111 hybrids as carbonic anhydrase inhibitors and antitumor agents” (Eur J Med Chem, 2019)
pIC50, pKi: −log10 of the molar value.

Experiments:
[1] = molecular target: Carbonic anhydrase 1 (Homo sapiens, UniProt P00915); experiment: Inhibition of recombinant human carbonic anhydrase 1 by stopped flow CO2 hydration assay
Carbonic anhydrase 1, sequence (P00915 whole entry): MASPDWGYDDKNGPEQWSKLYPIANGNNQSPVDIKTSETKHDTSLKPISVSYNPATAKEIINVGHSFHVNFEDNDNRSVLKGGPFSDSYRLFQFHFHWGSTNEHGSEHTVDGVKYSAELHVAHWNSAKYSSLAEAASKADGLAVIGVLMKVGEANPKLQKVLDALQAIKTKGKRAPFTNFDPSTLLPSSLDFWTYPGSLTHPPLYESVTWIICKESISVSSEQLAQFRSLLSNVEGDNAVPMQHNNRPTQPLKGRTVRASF

[2] = molecular target: Carbonic anhydrase 9 (Homo sapiens, UniProt Q16790)
[3] = molecular target: Vascular endothelial growth factor receptor 2 (Homo sapiens, UniProt P35968)
Vascular endothelial growth factor receptor 2, sequence (P35968 whole entry): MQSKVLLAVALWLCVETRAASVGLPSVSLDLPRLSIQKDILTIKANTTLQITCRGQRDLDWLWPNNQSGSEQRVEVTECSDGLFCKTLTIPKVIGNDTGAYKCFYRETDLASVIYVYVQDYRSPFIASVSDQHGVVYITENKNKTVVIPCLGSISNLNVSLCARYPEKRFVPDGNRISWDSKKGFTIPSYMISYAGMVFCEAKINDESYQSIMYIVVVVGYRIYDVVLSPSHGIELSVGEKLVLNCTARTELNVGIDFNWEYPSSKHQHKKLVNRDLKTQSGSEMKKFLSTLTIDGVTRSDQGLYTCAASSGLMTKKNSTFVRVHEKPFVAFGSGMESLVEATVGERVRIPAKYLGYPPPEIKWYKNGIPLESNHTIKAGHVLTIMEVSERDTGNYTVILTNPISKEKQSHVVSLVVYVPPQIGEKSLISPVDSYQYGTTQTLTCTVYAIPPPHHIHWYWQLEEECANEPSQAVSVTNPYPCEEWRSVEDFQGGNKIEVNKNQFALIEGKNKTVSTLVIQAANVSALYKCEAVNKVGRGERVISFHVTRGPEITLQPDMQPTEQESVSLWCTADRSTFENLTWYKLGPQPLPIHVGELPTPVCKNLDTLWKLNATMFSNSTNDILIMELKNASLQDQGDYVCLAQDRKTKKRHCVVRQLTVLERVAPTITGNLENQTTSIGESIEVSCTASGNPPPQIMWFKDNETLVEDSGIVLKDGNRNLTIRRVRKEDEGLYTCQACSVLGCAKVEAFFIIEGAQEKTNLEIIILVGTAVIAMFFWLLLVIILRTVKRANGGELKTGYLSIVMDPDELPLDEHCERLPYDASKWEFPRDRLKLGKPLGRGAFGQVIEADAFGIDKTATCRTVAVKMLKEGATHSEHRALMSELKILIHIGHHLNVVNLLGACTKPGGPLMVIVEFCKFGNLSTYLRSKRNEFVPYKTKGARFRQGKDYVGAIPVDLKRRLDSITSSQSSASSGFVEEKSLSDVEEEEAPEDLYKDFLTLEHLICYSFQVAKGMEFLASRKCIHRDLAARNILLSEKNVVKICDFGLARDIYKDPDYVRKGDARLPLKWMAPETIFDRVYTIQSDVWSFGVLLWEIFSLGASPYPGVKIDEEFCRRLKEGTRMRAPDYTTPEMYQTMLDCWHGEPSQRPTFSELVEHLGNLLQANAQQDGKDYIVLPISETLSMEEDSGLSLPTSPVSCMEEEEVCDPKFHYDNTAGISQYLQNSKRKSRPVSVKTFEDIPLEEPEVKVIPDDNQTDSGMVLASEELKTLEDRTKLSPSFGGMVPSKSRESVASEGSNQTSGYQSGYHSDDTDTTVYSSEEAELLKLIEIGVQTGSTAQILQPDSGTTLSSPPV

[4] = test system: MDA-MB-231; experiment: Antiproliferative activity against human MDA-MB-231 cells after 48 hrs under hypoxic condition by MTT assay; type: functional, cell-based; details: MDA-MB-231, 48 h
How it was run: (§1)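 MCF-7 and MDA-MB-231 cells (ATCC) grown in DMEM with 10% heat-inactivated FBS, 1% L-glutamine (2.5 mM), 10 mM HEPES, 50 μg/mL gentamycin and 100 μM CoCl2 as hypoxia inducer, 37 C, 5% CO2. MTT read-out after 48 h exposure. IC50 is the concentration giving 50% growth inhibition relative to untreated controls, mean ± S.D. of three separate experiments.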

[5] = test system: MCF7; experiment: Antiproliferative activity against human MCF7 cells after 48 hrs under hypoxic condition by MTT assay; type: functional, cell-based; details: MCF7, 48 h; how it was run: as §1
[6] = test system: MDA-MB-231; experiment: Induction of apoptosis in human MDA-MB-231 cells assessed as early apoptotic cells after 24 hrs by Annexin V-FITC/propidium iodide staining based flow cytometry (reference value: 0.77%); type: functional
[7] = test system: MDA-MB-231; experiment: Induction of apoptosis in human MDA-MB-231 cells assessed as late apoptotic cells after 24 hrs by Annexin V-FITC/propidium iodide staining based flow cytometry (reference value: 0.26%); type: functional
[8] = test system: MDA-MB-231; experiment: Induction of apoptosis in human MDA-MB-231 cells assessed as necrotic cells after 24 hrs by Annexin V-FITC/propidium iodide staining based flow cytometry (reference value: 0.51%); type: functional

SMILES | pKi [1] | pKi [2] | also measured
CCCN1C(=O)/C(=N\c2ccc(NC(=O)Nc3ccc(S(N)(=O)=O)cc3)cc2)c2cc(Cl)ccc21 | 6.22 | 8.09 | pIC50 [3]: 6.42; pIC50 [4]: 4.59; pIC50 [5]: 5.13
Cc1ccc(CN2C(=O)/C(=N\c3ccc(NC(=O)Nc4ccc(S(N)(=O)=O)cc4)cc3)c3cc(Cl)ccc32)cc1 | 5.21 | 7.37 | 
CN1C(=O)/C(=N\c2ccc(NC(=O)Nc3ccc(S(N)(=O)=O)cc3)cc2)c2cc(Cl)ccc21 | 6.39 | 8.28 | Activity [6]: 7.28%; Activity [7]: 11.26%; pIC50 [3]: 6.58; pIC50 [4]: 5.13; Activity [8]: 2.47%; pIC50 [5]: 4.89
COc1cccc2c1C(=O)c1c(O)c3c(c(O)c1C2=O)C[C@@](O)(C(=O)CO)C[C@@H]3O[C@H]1C[C@H](N)[C@H](O)[C@H](C)O1 [DOXORUBICIN] |  |  | pIC50 [4]: 5.07
CCCN1C(=O)/C(=N\c2ccc(NC(=O)Nc3ccc(S(N)(=O)=O)cc3)cc2)c2ccccc21 | 6.03 | 7.71 | 
CCCN1C(=O)/C(=N\c2ccc(NC(=O)Nc3ccc(S(N)(=O)=O)cc3)cc2)c2cc(Br)ccc21 | 5.53 | 7.57 | 
N#Cc1ccc(CN2C(=O)/C(=N\c3ccc(NC(=O)Nc4ccc(S(N)(=O)=O)cc4)cc3)c3cc(Cl)ccc32)cc1 | 5.08 | 7.46 | 
CN1C(=O)/C(=N\c2ccc(NC(=O)Nc3ccc(S(N)(=O)=O)cc3)cc2)c2ccccc21 | 6.05 | 7.60 | 
CN1C(=O)/C(=N\c2ccc(NC(=O)Nc3ccc(S(N)(=O)=O)cc3)cc2)c2cc(Br)ccc21 | 5.71 | 8.04 | 

More lines, main results first:

pKi [1] | pKi [2] | SMILES | also measured
5.33 | 7.21 | NS(=O)(=O)c1ccc(NC(=O)Nc2ccc(/N=C3\C(=O)N(Cc4cccc(F)c4)c4ccc(Br)cc43)cc2)cc1 | 
5.64 | 8.01 | N#Cc1ccc(CN2C(=O)/C(=N\c3ccc(NC(=O)Nc4ccc(S(N)(=O)=O)cc4)cc3)c3ccccc32)cc1 | pIC50 [3]: 6.68; pIC50 [4]: 4.64; pIC50 [5]: 5.22
6.19 | 7.14 | NS(=O)(=O)c1ccc(NC(=O)Nc2ccc(/N=C3\C(=O)N(Cc4ccccc4)c4ccccc43)cc2)cc1 | 
5.33 | 7.58 | Cc1ccc(CN2C(=O)/C(=N\c3ccc(NC(=O)Nc4ccc(S(N)(=O)=O)cc4)cc3)c3cc(Br)ccc32)cc1 | 
5.60 | 7.06 | NS(=O)(=O)c1ccc(NC(=O)Nc2ccc(/N=C3\C(=O)N(Cc4ccccc4)c4ccc(Cl)cc43)cc2)cc1 | 
5.23 | 7.43 | N#Cc1ccc(CN2C(=O)/C(=N\c3ccc(NC(=O)Nc4ccc(S(N)(=O)=O)cc4)cc3)c3cc(Br)ccc32)cc1 | 
5.18 | 8.33 | Cc1ccc(CN2C(=O)/C(=N\c3ccc(NC(=O)Nc4ccc(S(N)(=O)=O)cc4)cc3)c3ccccc32)cc1 | pIC50 [3]: 6.34; pIC50 [4]: 4.31; pIC50 [5]: 4.93
5.23 | 7.39 | NS(=O)(=O)c1ccc(NC(=O)Nc2ccc(/N=C3\C(=O)N(Cc4ccccc4)c4ccc(Br)cc43)cc2)cc1 | 
5.68 | 7.26 | NS(=O)(=O)c1ccc(NC(=O)Nc2ccc(/N=C3\C(=O)N(Cc4cccc(F)c4)c4ccccc43)cc2)cc1 | 
5.29 | 7.23 | NS(=O)(=O)c1ccc(NC(=O)Nc2ccc(/N=C3\C(=O)N(Cc4cccc(F)c4)c4ccc(Cl)cc43)cc2)cc1 | 
